Data reported in ChEMBL document CHEMBL4321879, “Novel Class of Colony-Stimulating Factor 1 Receptor Kinase Inhibitors Based on an o-Aminopyridyl Alkynyl Scaffold as Potential Treatment for Inflammatory Disorders” (J Med Chem, 2020).

Legend:
[1] = target: Platelet-derived growth factor receptor alpha (Homo sapiens) (UniProt P16234); experiment: Inhibition of recombinant human N-terminal His6-tagged PDGFRalpha (550 to end residues) expressed in baculovirus infected Sf21 insect cells at 10 nM using poly (Glu, Tyr)4:1 as substrate measured after 1 hr by ELISA relative to control
Summary of the method: (§1)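 ELISA kinase assay: recombinant kinase added to wells precoated with poly(Glu,Tyr)4:1 and incubated with compound in reaction buffer containing 5 μM ATP, 37 °C for 1 h; wells then washed before antibody detection.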

c-KIT = c-KIT (Homo sapiens, UniProt P10721); experiment: Inhibition of recombinant human N-terminal GST-tagged c-KIT (544 to end residues) expressed in baculovirus infected Sf21 insect cells at 100 nM using poly (Glu, Tyr)4:1 as substrate measured after 1 hr by ELISA relative to control; conditions: probe poly (Glu, Tyr)4:1
Summary of the method: (§2)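 Recombinant kinase was incubated with compound in reaction buffer containing 5 μM ATP, in wells precoated with poly(Glu,Tyr) 4:1, for 1 h at 37 °C. Phosphorylation was detected by ELISA.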

[2] = Elimination half life in Sprague-Dawley rat at 5 mg/kg, po administered via gavage by LC-MS/MS analysis; type: ADME, organism-based; conditions: in vivo, read-out: beta t1/2 (converted)
Summary of the method: (§3)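 Male SD rats (200 ± 20 g) were fasted 12 h with free access to water, n = 3 per group. One group received 2 mg/kg iv in DMSO/EtOH/PEG300/saline (5/5/40/50). The other received 5 mg/kg by oral gavage in DMSO/HPMC (5/95). Femoral-vein plasma was taken at 15–1440 min, methanol-precipitated with internal standard, and measured by LC–MS/MS. Noncompartmental analysis; AUC by trapezoidal method.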

[3] = target: Vascular endothelial growth factor receptor 3 (Homo sapiens) (UniProt P35916); experiment: Inhibition of recombinant VEGFR3 (unknown origin) at 10 nM using poly (Glu, Tyr)4:1 as substrate measured after 1 hr by ELISA relative to control; summary of the method: as §2
[4] = target: T1, Fibroblast growth factor receptor 2 (Homo sapiens, UniProt P21802); experiment: Inhibition of recombinant human N-terminal His6-tagged FGFR2 (456 to 770 residues) expressed in baculovirus infected Sf21 insect cells at 1000 nM using poly (Glu, Tyr)4:1 as substrate measured after 1 hr by ELISA relative to control; summary of the method: as §2
Target sequence in this assay (P21802 22-821 limits assumed): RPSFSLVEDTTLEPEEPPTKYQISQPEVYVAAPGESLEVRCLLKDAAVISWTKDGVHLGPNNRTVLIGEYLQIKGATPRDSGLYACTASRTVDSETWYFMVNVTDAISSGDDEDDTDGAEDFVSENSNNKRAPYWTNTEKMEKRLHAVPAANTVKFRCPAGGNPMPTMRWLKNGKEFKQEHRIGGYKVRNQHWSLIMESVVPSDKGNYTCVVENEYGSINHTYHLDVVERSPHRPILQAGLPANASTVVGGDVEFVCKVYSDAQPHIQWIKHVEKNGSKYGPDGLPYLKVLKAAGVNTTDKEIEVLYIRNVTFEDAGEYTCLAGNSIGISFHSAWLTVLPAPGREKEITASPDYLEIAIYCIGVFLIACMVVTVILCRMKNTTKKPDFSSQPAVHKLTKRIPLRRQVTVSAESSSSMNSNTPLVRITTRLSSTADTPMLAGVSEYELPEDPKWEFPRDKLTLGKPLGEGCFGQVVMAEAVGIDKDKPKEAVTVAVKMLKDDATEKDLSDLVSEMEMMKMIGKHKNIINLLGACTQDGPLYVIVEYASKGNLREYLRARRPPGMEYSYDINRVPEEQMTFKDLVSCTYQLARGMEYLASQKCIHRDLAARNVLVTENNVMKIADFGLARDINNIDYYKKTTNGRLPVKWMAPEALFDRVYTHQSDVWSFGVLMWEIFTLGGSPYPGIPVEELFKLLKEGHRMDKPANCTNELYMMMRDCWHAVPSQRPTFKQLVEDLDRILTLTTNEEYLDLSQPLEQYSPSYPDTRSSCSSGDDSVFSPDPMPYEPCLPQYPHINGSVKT

[5] = target: T2, Fibroblast growth factor receptor 4 (Homo sapiens, UniProt P22455); experiment: Inhibition of recombinant human N-terminal His6-tagged FGFR4 (442 to 755 residues) expressed in baculovirus infected Sf21 insect cells at 100 nM using poly (Glu, Tyr)4:1 as substrate measured after 1 hr by ELISA relative to control; summary of the method: as §2
T2 sequence (P22455 22-802 limits assumed): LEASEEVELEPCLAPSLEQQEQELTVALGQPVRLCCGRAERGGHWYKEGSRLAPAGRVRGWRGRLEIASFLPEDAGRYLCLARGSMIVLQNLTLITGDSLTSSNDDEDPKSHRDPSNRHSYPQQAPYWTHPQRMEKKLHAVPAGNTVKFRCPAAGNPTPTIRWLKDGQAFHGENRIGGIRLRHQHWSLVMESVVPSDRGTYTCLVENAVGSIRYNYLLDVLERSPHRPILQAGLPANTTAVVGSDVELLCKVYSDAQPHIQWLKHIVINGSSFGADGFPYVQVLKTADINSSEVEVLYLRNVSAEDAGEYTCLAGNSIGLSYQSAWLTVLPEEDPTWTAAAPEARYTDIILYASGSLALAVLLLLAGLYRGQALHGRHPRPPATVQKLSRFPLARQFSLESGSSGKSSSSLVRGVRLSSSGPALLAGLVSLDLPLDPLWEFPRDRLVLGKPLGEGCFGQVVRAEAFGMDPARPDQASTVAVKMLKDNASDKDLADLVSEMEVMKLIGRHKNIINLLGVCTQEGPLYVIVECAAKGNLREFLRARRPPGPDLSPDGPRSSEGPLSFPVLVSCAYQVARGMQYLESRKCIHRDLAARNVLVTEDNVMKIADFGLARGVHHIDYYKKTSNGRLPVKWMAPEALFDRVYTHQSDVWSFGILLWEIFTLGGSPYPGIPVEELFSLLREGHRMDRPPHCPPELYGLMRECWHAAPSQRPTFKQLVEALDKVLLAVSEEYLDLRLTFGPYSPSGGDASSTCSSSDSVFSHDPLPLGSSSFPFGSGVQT

FLT3 = FLT3 (Homo sapiens, UniProt P36888); experiment: Inhibition of recombinant human N-terminal GST-tagged FLT3 (564 to end residues) expressed in Sf21 insect cells at 1000 nM using poly (Glu, Tyr)4:1 as substrate measured after 1 hr by ELISA relative to control; conditions: probe poly (Glu, Tyr)4:1; summary of the method: as §2
[6] = target: T1, Fibroblast growth factor receptor 2; experiment: Inhibition of recombinant human N-terminal His6-tagged FGFR2 (456 to 770 residues) expressed in baculovirus infected Sf21 insect cells at 100 nM using poly (Glu, Tyr)4:1 as substrate measured after 1 hr by ELISA relative to control; summary of the method: as §2
Target sequence in this assay (P21802 22-821 limits assumed): as the sequence (P21802 22-821 limits assumed) above

[7] = target: Proto-oncogene tyrosine-protein kinase Src (Homo sapiens) (UniProt P12931); experiment: Inhibition of recombinant human full-length N-terminal His6-tagged Src expressed in Sf21 insect cells at 100 nM using poly (Glu, Tyr)4:1 as substrate measured after 1 hr by ELISA relative to control; summary of the method: as §1
Chain of Proto-oncogene tyrosine-protein kinase Src (Homo sapiens) (P12931 2-536 limits assumed): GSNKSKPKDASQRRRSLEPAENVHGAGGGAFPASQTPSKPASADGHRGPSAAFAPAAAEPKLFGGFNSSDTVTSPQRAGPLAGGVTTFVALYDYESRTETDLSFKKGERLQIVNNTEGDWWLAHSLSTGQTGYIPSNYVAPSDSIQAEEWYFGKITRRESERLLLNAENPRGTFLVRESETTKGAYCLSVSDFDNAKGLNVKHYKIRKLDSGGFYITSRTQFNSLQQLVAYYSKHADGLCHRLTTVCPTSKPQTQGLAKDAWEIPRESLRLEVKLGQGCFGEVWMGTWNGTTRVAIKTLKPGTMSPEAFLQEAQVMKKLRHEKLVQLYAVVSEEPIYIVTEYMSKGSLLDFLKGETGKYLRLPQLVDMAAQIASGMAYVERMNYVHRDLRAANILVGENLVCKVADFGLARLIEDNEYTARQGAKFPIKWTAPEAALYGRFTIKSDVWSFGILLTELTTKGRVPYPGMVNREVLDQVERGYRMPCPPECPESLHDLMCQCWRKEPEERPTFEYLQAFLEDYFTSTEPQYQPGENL

[8] = target: Fibroblast growth factor receptor 3 (Homo sapiens, UniProt P22607); experiment: Inhibition of recombinant human N-terminal His6-tagged FGFR3 (447 to 761 residues) expressed in baculovirus infected Sf21 insect cells at 1000 nM using poly (Glu, Tyr)4:1 as substrate measured after 1 hr by ELISA relative to control; summary of the method: as §2
[9] = Volume of distribution at steady state in Sprague-Dawley rat at 2 mg/kg, iv administered […] by LC-MS/MS analysis; type: ADME, organism-based; conditions: in vivo, read-out: Vdss
Summary of the method: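 Male SD rats (200 ± 20 g), fasted 12 h, n = 3; single intravenous dose of 2 mg/kg in DMSO/EtOH/PEG300/saline (5/5/40/50). Femoral vein blood at 15–1440 min; plasma precipitated with methanol containing internal standard, assayed by LC–MS/MS; noncompartmental analysis (MRT = AUMC/AUC, Vss = CL × MRT).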

[10] = Cmax in Sprague-Dawley rat at 5 mg/kg, po administered via gavage by LC-MS/MS analysis; type: ADME, organism-based; parameters: dose 5 mg/kg, route oral; conditions: in vivo; summary of the method: as §3
[11] = MRT (infinity) in Sprague-Dawley rat at 5 mg/kg, po administered via gavage by LC-MS/MS analysis; type: ADME, organism-based; conditions: in vivo
Summary of the method: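 Male SD rats (200 ± 20 g), fasted 12 h, n = 3; oral gavage 5 mg/kg in DMSO/HPMC (5/95). Femoral vein blood at 15–1440 min; plasma precipitated with methanol plus internal standard, LC–MS/MS; noncompartmental analysis, Tmax observed directly, MRT = AUMC/AUC.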

[12] = target: Epidermal growth factor receptor (Homo sapiens) (UniProt P00533); experiment: Inhibition of recombinant human N-terminal GST-tagged EGFR (696 to end residues) expressed in baculovirus infected Sf21 insect cells at 1000 nM using poly (Glu, Tyr)4:1 as substrate measured after 1 hr by ELISA relative to control; summary of the method: as §2
Chain of Epidermal growth factor receptor (Homo sapiens) (P00533 whole entry, the tested form may be a part): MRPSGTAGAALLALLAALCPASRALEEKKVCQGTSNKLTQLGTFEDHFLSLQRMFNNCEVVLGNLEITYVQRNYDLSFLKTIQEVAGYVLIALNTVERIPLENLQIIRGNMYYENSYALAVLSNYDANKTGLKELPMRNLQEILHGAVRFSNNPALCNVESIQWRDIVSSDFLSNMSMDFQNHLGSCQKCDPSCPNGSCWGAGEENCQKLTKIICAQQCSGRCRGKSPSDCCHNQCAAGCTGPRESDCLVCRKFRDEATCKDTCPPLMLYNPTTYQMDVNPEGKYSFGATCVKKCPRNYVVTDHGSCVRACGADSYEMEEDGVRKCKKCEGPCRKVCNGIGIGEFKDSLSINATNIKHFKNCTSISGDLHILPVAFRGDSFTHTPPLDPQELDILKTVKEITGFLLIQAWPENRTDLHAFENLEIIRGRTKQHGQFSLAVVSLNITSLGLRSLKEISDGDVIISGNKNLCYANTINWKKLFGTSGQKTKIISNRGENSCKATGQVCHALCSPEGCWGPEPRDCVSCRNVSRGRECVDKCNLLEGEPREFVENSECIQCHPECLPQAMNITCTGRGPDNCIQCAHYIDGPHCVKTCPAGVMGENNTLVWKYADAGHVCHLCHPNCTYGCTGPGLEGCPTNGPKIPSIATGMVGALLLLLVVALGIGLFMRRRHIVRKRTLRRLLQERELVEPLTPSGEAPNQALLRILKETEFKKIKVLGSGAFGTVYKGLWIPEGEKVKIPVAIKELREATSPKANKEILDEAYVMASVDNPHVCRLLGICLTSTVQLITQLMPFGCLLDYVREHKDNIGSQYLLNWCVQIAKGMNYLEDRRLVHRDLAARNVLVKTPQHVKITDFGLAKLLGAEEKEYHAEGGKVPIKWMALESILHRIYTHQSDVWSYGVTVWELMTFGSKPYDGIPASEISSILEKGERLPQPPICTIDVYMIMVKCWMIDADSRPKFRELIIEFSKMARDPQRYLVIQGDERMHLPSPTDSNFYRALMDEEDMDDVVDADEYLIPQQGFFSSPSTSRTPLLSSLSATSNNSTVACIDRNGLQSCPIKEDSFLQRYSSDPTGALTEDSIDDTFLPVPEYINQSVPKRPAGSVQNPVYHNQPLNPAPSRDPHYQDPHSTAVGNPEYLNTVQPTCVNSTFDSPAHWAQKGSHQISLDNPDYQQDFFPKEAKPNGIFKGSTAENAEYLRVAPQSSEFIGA

[13] = target: T1, Fibroblast growth factor receptor 2; experiment: Inhibition of recombinant human N-terminal His6-tagged FGFR2 (456 to 770 residues) expressed in baculovirus infected Sf21 insect cells using poly (Glu, Tyr)4:1 as substrate measured after 1 hr by ELISA; summary of the method: as §2
[14] = target: Insulin-like growth factor 1 receptor (Homo sapiens) (UniProt P08069); experiment: Inhibition of recombinant human N-terminal His6-tagged IGF1R (959 to end residues) expressed in baculovirus infected Sf21 insect cells at 1000 nM using poly (Glu, Tyr)4:1 as substrate measured after 1 hr by ELISA relative to control; summary of the method: as §1
[15] = target: T2, Fibroblast growth factor receptor 4; experiment: Inhibition of recombinant human N-terminal His6-tagged FGFR4 (442 to 755 residues) expressed in baculovirus infected Sf21 insect cells at 1000 nM using poly (Glu, Tyr)4:1 as substrate measured after 1 hr by ELISA relative to control; summary of the method: as §1
[16] = target: Vascular endothelial growth factor receptor 1 (Homo sapiens) (UniProt P17948); experiment: Inhibition of recombinant human VEGFR1 expressed in Spodoptera frugiperda insect cells at 1000 nM using poly (Glu, Tyr)4:1 as substrate measured after 1 hr by ELISA relative to control; summary of the method: as §1
[17] = target: Receptor tyrosine-protein kinase erbB-4 (Homo sapiens) (UniProt Q15303); experiment: Inhibition of recombinant human N-terminal His6-tagged Erbb4 (706 to 991 residues) expressed in baculovirus infected Sf21 insect cells at 1000 nM using poly (Glu, Tyr)4:1 as substrate measured after 1 hr by ELISA relative to control; summary of the method: as §2
Chain of Receptor tyrosine-protein kinase erbB-4 (Homo sapiens) (Q15303 whole entry, the tested form may be a part): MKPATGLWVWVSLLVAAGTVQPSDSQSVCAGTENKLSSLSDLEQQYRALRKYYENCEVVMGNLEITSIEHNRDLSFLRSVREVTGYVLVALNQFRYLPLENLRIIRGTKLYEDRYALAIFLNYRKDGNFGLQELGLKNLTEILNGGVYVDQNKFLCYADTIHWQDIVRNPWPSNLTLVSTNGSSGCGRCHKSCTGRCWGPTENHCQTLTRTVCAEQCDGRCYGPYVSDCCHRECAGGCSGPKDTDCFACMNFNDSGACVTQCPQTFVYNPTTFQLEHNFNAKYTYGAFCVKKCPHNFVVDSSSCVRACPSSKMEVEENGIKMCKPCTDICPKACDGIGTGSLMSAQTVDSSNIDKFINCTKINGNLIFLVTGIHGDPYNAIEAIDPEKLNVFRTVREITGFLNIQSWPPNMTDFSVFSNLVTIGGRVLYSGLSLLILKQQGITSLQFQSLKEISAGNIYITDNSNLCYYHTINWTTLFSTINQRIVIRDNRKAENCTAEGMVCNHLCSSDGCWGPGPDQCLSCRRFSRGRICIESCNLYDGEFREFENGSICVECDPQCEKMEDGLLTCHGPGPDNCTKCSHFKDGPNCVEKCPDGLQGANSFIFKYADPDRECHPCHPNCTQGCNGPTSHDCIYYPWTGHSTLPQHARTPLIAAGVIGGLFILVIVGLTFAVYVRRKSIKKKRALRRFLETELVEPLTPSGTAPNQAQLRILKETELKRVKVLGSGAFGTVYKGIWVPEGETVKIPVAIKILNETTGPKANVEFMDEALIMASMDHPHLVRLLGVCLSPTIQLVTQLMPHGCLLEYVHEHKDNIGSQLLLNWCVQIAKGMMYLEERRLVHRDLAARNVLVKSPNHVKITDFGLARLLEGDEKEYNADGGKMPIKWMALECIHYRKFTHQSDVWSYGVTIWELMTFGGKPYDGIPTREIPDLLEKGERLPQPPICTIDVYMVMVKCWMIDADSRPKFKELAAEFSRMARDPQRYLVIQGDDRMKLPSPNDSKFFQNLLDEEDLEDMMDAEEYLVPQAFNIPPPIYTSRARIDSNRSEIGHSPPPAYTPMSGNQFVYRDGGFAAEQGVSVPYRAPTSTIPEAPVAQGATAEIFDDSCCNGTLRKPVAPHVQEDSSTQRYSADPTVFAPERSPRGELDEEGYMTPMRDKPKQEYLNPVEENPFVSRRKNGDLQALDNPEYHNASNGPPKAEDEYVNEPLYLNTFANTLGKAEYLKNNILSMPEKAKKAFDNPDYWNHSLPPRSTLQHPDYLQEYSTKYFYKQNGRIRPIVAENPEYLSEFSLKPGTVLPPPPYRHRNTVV

inhibition [1]: 54.6%
inhibition at 1 h, 0.1 µM (c-KIT): 100%
half-life [2]: 2.21 h
inhibition [3]: 27.3%
inhibition [4]: 20.7%
inhibition [5]: 0%
inhibition at 1 h, 1 µM (FLT3): 5.9%
inhibition [6]: 16.2%
inhibition [7]: 61.7%
inhibition [8]: 2.3%
Vd [9]: 6.34 L/kg
Cmax [10]: 0.166 µg/mL
MRT inf [11]: 5.42 h
inhibition [12]: 0%
IC50 [13]: > 1 µM
inhibition [14]: 0%
inhibition [15]: 7.4%
inhibition [16]: 89.8%
inhibition [17]: 1.6%
Structure (SMILES): Cc1ccc(C(=O)Nc2ccc(Cl)cc2)cc1C#Cc1cc(-c2cnn(C)c2)cnc1N
